Tests used:
[1] = biological target: Somatostatin receptor type 1 (Homo sapiens, UniProt P30872); assay: The compound was tested for binding affinity against human Somatostatin receptor type 1
How it was run: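 Membranes from CHO-K1 cells transfected with the cloned human receptor. Terminated by filtration on PEI-soaked GF/C filters. Nonspecific binding defined with 1.0 μM SRIF. Mean ± SEM; single values are from one experiment.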

[2] = biological target: Somatostatin receptor type 3 (Homo sapiens, UniProt P32745); assay: The compound was tested for binding affinity against human Somatostatin receptor type 3
Somatostatin receptor type 3, sequence (P32745 whole entry): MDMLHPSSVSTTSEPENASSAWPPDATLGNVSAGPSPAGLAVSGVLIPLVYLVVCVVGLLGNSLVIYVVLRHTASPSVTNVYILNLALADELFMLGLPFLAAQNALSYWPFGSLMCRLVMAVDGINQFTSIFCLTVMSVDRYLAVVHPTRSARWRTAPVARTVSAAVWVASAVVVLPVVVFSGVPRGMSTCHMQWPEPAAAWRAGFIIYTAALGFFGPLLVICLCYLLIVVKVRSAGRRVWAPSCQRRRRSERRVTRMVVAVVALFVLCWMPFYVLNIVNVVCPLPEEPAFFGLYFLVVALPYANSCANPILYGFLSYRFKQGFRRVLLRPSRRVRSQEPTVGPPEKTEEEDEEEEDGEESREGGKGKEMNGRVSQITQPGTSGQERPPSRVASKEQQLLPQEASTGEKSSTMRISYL
How it was run: (§1)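 CHO-K1 cells stably transfected (calcium phosphate) with cloned human sst3 or sst4. Membranes made in ice-cold 50 mM Tris-HCl, resuspended in 10 mM Tris-HCl, then incubated 30 min at 37 °C with 0.05 nM [125I]Tyr11-SRIF in HEPES pH 7.4 with BSA, MgCl2 and protease inhibitors. Filtered on GF/C; nonspecific binding with 1.0 µM SRIF. Mean ± SEM, or one experiment.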

[3] = biological target: Somatostatin receptor type 4 (Homo sapiens, UniProt P31391); assay: The compound was tested for binding affinity against human Somatostatin receptor type 4; how it was run: as §1
Somatostatin receptor type 4, sequence (P31391 whole entry): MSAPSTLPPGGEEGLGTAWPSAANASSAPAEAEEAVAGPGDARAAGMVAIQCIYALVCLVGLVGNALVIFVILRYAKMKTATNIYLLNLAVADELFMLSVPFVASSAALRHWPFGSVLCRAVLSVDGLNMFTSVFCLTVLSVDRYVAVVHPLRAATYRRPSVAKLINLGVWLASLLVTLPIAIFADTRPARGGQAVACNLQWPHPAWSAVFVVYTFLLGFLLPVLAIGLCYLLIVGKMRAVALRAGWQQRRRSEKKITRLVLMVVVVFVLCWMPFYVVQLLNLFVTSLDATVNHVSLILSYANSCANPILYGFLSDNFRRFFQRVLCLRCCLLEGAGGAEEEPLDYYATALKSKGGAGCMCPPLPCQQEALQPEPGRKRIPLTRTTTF

[4] = biological target: Somatostatin receptor type 2 (Homo sapiens, UniProt P30874); assay: The compound was tested for binding affinity against human Somatostatin receptor type 2
Somatostatin receptor type 2, sequence (P30874 whole entry): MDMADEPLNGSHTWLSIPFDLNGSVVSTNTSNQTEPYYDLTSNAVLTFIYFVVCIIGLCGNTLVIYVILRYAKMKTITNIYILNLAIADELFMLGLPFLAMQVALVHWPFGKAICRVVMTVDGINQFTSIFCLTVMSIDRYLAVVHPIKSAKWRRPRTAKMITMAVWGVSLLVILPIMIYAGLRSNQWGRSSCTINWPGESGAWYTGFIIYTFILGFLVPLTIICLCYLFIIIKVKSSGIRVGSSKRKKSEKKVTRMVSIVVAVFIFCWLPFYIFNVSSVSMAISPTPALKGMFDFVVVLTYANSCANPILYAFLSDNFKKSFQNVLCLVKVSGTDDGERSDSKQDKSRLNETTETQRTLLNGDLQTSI
How it was run: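 Membranes from CHO-K1 cells transfected with the cloned human sst2. Incubated 30 min at 37 °C with 0.05 nM [125I]MK-678 in HEPES pH 7.4 with BSA, MgCl2, Trasylol, bacitracin and PMSF. Filtration on PEI-soaked GF/C filters. Nonspecific binding defined with 1.0 μM SRIF. Mean ± SEM; single values are from one experiment.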

[5] = biological target: Somatostatin receptor; assay: Antagonism of in vitro SRIF inhibition of GH release in rat in vitro pituitary cell assay; format: functional, cell-based; details: pituitary gland cell
How it was run: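 Dispersed adult male rat anterior pituitary cells (trypsin/DNase), about 200 000 cells/well, cultured 4–5 days at 37 °C. GH measured by double-antibody RIA. IC50 versus SRIF, mean ± SEM of n dose–response curves.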

Somatostatin receptor type 1, sequence (P30872 whole entry): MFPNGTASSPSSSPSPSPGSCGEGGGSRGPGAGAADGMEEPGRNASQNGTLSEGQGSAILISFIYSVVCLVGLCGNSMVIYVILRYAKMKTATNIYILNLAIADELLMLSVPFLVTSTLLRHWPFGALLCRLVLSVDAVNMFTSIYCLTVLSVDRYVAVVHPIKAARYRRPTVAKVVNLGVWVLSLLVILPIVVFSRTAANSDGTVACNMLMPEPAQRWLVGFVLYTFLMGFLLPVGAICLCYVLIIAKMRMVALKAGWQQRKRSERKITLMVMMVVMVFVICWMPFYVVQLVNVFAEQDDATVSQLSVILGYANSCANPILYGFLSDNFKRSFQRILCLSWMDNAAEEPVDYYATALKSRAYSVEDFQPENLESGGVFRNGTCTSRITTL

Row | Compound | IC50 [5] [nM] | other results
1 | C[C@@H](O)[C@@H]1NC(=O)[C@H](CCCCN)NC(=O)[C@@H](Cc2c[nH]c3ccccc23)NC(=O)[C@H](Cc2ccc(O)cc2)NC(=O)[C@H](NC(=O)[C@@H](N)Cc2ccc(Cl)cc2)CSSC[C@@H](C(=O)N[C@@H](Cc2ccc3ccccc3c2)C(N)=O)NC1=O | 1.1 | Ki [1]: > 1000 nM; Ki [2]: 93 nM; Ki [3]: > 1000 nM; Ki [4]: 26 nM
2 | CC[C@H](C)[C@H]1NC(=O)[C@H](CCCCN)NC(=O)[C@@H](Cc2c[nH]c3ccccc23)NC(=O)[C@H](Cc2ccc(O)cc2)NC(=O)[C@@H](NC(=O)[C@@H](N)Cc2ccc(-c3ccccc3)cc2)CSSC[C@@H](C(=O)N[C@@H](Cc2ccc(-c3ccccc3)cc2)C(N)=O)NC1=O | 2110 | 
3 | NCCCC[C@@H]1NC(=O)[C@@H](Cc2c[nH]c3ccccc23)NC(=O)[C@H](Cc2cccnc2)NC(=O)[C@@H](NC(=O)[C@@H](N)Cc2ccc3ccccc3c2)CSSC[C@@H](C(=O)N[C@@H](Cc2ccc3ccccc3c2)C(N)=O)NC(=O)CNC1=O | 1510 | 
4 | CC(C)C[C@@H]1NC(=O)[C@H](CCCCN)NC(=O)[C@@H](Cc2c[nH]c3ccccc23)NC(=O)[C@H](Cc2cccnc2)NC(=O)[C@@H](NC(=O)[C@@H](N)Cc2ccc3ccccc3c2)CSSC[C@@H](C(=O)N[C@@H](Cc2ccc3ccccc3c2)C(N)=O)NC1=O | 48 | 
5 | CC(C)[C@H]1NC(=O)[C@H](CCCCN)NC(=O)[C@@H](Cc2c[nH]c3ccccc23)NC(=O)[C@H](Cc2cccnc2)NC(=O)[C@@H](NC(=O)[C@@H](N)Cc2ccc3ccccc3c2)CSSC[C@H](C(=O)N[C@H](C(N)=O)C(c2ccccc2)c2ccccc2)NC1=O | 91 | 
6 | C[C@@H]1NC(=O)[C@H](CCCCN)NC(=O)[C@@H](Cc2c[nH]c3ccccc23)NC(=O)[C@H](Cc2cccnc2)NC(=O)[C@@H](NC(=O)[C@@H](N)Cc2ccc3ccccc3c2)CSSC[C@@H](C(=O)N[C@@H](Cc2ccc3ccccc3c2)C(N)=O)NC1=O | 425 | 
7 | C[C@@H](O)[C@@H]1NC(=O)[C@H](CCCCN)NC(=O)[C@@H](Cc2c[nH]c3ccccc23)NC(=O)[C@H](Cc2ccccn2)NC(=O)C(NC(=O)[C@@H](N)Cc2ccc(Cl)cc2)CSSCC(C(=O)N[C@@H](Cc2ccc3ccccc3c2)C(N)=O)NC1=O (stereo in doubt) | 135 | 
8 | C[C@@H](O)[C@@H]1NC(=O)[C@H](CCCCN)NC(=O)[C@@H](Cc2c[nH]c3ccccc23)NC(=O)[C@@H](Cc2ccccn2)NC(=O)C(NC(=O)[C@@H](N)Cc2ccc(Cl)cc2)CSSCC(C(=O)N[C@@H](Cc2ccc3ccccc3c2)C(N)=O)NC1=O (stereo in doubt) | 2.7 | 
9 | CC(C)[C@H]1NC(=O)[C@H](CCCCN)NC(=O)[C@@H](Cc2c[nH]c3ccccc23)NC(=O)[C@H](Cc2c[nH]cn2)NC(=O)C(NC(=O)[C@@H](N)Cc2ccccc2F)CSSCC(C(=O)N[C@@H](Cc2ccccc2F)C(N)=O)NC1=O (stereo in doubt) | 393 | 
10 | CC(C)[C@@H]1NC(=O)[C@H](CCCCN)NC(=O)[C@@H](Cc2c[nH]c3ccccc23)NC(=O)[C@H](Cc2ccc(O)c(I)c2)NC(=O)C(NC(=O)[C@@H](N)Cc2ccc3ccccc3c2)CSSCC(C(=O)N[C@@H](Cc2ccc3ccccc3c2)C(N)=O)NC1=O (stereo in doubt) | 20 | 
11 | CC(C)(C)C[C@@H]1NC(=O)[C@H](CCCCN)NC(=O)[C@@H](Cc2c[nH]c3ccccc23)NC(=O)[C@H](Cc2cccnc2)NC(=O)C(NC(=O)[C@@H](N)Cc2ccc(Cl)cc2)CSSCC(C(=O)N[C@@H](Cc2ccc3ccccc3c2)C(N)=O)NC1=O (stereo in doubt) | 125 | 

Continued, in another order:

Row | IC50 [5] [nM] | Compound | other results
12 | 4 | CC(C)[C@H]1NC(=O)[C@H](CCCCN)NC(=O)[C@@H](Cc2c[nH]c3ccccc23)NC(=O)[C@H](Cc2cccnc2)NC(=O)[C@@H](NC(=O)[C@@H](N)Cc2ccc(I)cc2)CSSC[C@H](C(=O)N[C@@H](Cc2ccc(I)cc2)C(N)=O)NC1=O | 
13 | 150 | CC(C)[C@H]1NC(=O)[C@H](CCCCN)NC(=O)[C@@H](Cc2c[nH]c3ccccc23)NC(=O)[C@H](Cc2cccnc2)NC(=O)[C@@H](NC(=O)[C@@H](N)Cc2ccc3ccccc3c2)CSSC[C@H](C(=O)N[C@@H](Cc2ccc(F)cc2)C(N)=O)NC1=O | 
14 | 87 | CC(C)[C@H]1NC(=O)[C@H](CCCCN)NC(=O)[C@@H](Cc2c[nH]c3ccccc23)NC(=O)[C@H](Cc2cccnc2)NC(=O)[C@@H](NC(=O)[C@@H](N)Cc2ccc(F)cc2)CSSC[C@H](C(=O)N[C@@H](Cc2ccc(F)cc2)C(N)=O)NC1=O | 
15 | 74 | CC(C)[C@H]1NC(=O)[C@H](CCCCN)NC(=O)[C@@H](Cc2c[nH]c3ccccc23)NC(=O)[C@H](Cc2cccnc2)NC(=O)[C@@H](NC(=O)[C@H](N)Cc2ccc(F)cc2)CSSC[C@H](C(=O)N[C@H](Cc2ccc(F)cc2)C(N)=O)NC1=O | 
16 | 292 | CC(C)[C@H]1NC(=O)[C@H](CCCCN)NC(=O)[C@@H](Cc2c[nH]c3ccccc23)NC(=O)[C@H](Cc2cccnc2)NC(=O)[C@@H](NC(=O)[C@@H](N)Cc2c(F)c(F)c(F)c(F)c2F)CSSC[C@H](C(=O)N[C@@H](Cc2c(F)c(F)c(F)c(F)c2F)C(N)=O)NC1=O | 
17 | 6.5 | CC(C)[C@H]1NC(=O)[C@H](CCCCN)NC(=O)[C@@H](Cc2c[nH]c3ccccc23)NC(=O)[C@H](Cc2cccnc2)NC(=O)[C@@H](NC(=O)[C@@H](N)Cc2ccc(F)cc2)CSSC[C@H](C(=O)N[C@@H](Cc2ccc3ccccc3c2)C(N)=O)NC1=O | 
18 | 765 | CC(C)[C@H]1NC(=O)[C@H](CCCCN)NC(=O)[C@@H](Cc2c[nH]c3ccccc23)NC(=O)[C@H](Cc2ccccn2)NC(=O)[C@@H](NC(=O)[C@@H](N)Cc2c(F)c(F)c(F)c(F)c2F)CSSC[C@H](C(=O)N[C@@H](Cc2c(F)c(F)c(F)c(F)c2F)C(N)=O)NC1=O | 
19 | 2.6 | CC(C)[C@H]1NC(=O)[C@H](CCCCN)NC(=O)[C@@H](Cc2c[nH]c3ccccc23)NC(=O)[C@H](Cc2cccnc2)NC(=O)[C@@H](NC(=O)[C@@H](N)Cc2ccc(Cl)cc2)CSSC[C@H](C(=O)N[C@@H](Cc2ccc3ccccc3c2)C(N)=O)NC1=O | 
20 | 2.7 | CC(C)[C@H]1NC(=O)[C@H](CCCCN)NC(=O)[C@@H](Cc2c[nH]c3ccccc23)NC(=O)[C@H](Cc2cccnc2)NC(=O)[C@@H](NC(=O)[C@@H](N)Cc2ccc(Br)cc2)CSSC[C@H](C(=O)N[C@@H](Cc2ccc(Br)cc2)C(N)=O)NC1=O | 
21 | 3 | CC(C)[C@H]1NC(=O)[C@H](CCCCN)NC(=O)[C@@H](Cc2c[nH]c3ccccc23)NC(=O)[C@H](Cc2cccnc2)NC(=O)[C@@H](NC(=O)[C@@H](N)Cc2ccc(Cl)cc2)CSSC[C@H](C(=O)N[C@@H](Cc2ccc(Cl)cc2)C(N)=O)NC1=O | 
22 | 105 | CC(C)[C@H]1NC(=O)[C@H](CCCCN)NC(=O)[C@@H](Cc2c[nH]c3ccccc23)NC(=O)[C@H](Cc2c[nH]cn2)NC(=O)C(NC(=O)[C@@H](N)Cc2ccc(F)cc2)CSSCC(C(=O)N[C@@H](Cc2ccc(F)cc2)C(N)=O)NC1=O (stereo in doubt) | 
23 | 137 | CC(C)[C@H]1NC(=O)[C@H](CCCCN)NC(=O)[C@@H](Cc2c[nH]c3ccccc23)NC(=O)[C@H](Cc2c[nH]cn2)NC(=O)C(NC(=O)[C@@H](N)Cc2cccc(F)c2)CSSCC(C(=O)N[C@@H](Cc2cccc(F)c2)C(N)=O)NC1=O (stereo in doubt) | 
24 | 2410 | CC(C)[C@H]1NC(=O)[C@H](CCCCN)NC(=O)[C@@H](Cc2c[nH]c3ccccc23)NC(=O)[C@H](Cc2c[nH]cn2)NC(=O)C(NC(=O)[C@@H](N)Cc2c(F)c(F)c(F)c(F)c2F)CSSCC(C(=O)N[C@@H](Cc2c(F)c(F)c(F)c(F)c2F)C(N)=O)NC1=O (stereo in doubt) | 
